Most compounds without a hit are left out; they make up all but 1.8% or so of the library.
NOD2 RIPK2 PPI: NOD2-RIPK2 binding disruptors in cells, primary screen, fluorescence, CHO cells, BLA complementation | CCF4 ratio | Receptor-interacting serine/threonine-protein kinase 2 (Homo sapiens), O43353 | inhibition, % at 4.98 µM | actives 0.38% (n = 360,000); in the data active = inhibition above about 21%;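 also: 0% = vehicle only and 100% = reference blocker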
Target sequence (O43353 whole entry, looked up): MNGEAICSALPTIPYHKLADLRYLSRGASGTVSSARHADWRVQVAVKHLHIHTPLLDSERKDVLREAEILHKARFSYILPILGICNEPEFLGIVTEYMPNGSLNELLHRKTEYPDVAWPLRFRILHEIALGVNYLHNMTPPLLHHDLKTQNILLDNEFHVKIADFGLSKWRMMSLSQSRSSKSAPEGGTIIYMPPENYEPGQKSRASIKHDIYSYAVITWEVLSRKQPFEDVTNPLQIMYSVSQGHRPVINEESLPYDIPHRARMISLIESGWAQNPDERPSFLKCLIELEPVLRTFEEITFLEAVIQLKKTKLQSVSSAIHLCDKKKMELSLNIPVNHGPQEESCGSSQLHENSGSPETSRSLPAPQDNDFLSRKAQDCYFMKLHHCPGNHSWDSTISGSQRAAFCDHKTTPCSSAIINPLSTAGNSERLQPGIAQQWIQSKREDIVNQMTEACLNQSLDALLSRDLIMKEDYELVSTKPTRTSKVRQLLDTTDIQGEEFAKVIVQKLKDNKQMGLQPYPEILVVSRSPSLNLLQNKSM
TLR9-MyD88 inh: inhibitors of TLR9-MyD88 association in cells, primary screen, cell-based, CHO, BLA complementation, fluorescence; Toll-like receptor 9 (Homo sapiens) + Myeloid differentiation primary response protein …; CCF4 FRET ratio; inhibition, % at 4.98 µM; actives 0.21% (n = 340,000); AID 504734, 2011;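 active = inhibition above the mean over all tested compounds plus 3 SD, cut at about 21% in these data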;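 also: 0% = DMSO only wells and 100% = clavulanate BLA inhibitor control wells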
MC4R antag cAMP: MC4R antagonists of cAMP signaling, primary screen, cell-based, TR-FRET, antagonist arm of biased-ligand search; Melanocortin receptor 4 (Homo sapiens), P32245; MC4R-expressing cells, MTII-stimulated cAMP, LANCE TR-FRET; inhibition, % at 6.5 µM; actives 0.48% (n = 360,000); AID 540295, 2011;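 active = inhibition above its plate's cutoff, the mean of tested wells on that plate plus 3 SD, cut at about 29% in these data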;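 also: 0% = Melanotan II alone and 100% = Melanotan II plus saturating MCL0020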
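system = U2OS cells with stable human MC4R expression | also added = Melanotan II challenge after compound preincubation | dosing = one concentration, 6.5 µM nominal | incubation = compound 30 min, challenge 1 h, detection 1 h | measured by = TR-FRET with Eu-cAMP and labeled anti-cAMP, 671 nm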
TLR4 MyD88 comp: inhibitors of TLR4-MyD88 association in cells, primary screen, cell-based, HeLa CL3-4, BLA complementation, FRET ratio; AID 861, 2007; Toll-like receptor 4 (Homo sapiens) + Myeloid differentiation primary response protein …; HeLa CL3-4 TLR4/MyD88 BLA complementation; actives 0.18% (n = 200,000); inhibition, % at 8.4 µM; in the data active = inhibition above about 25%;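 also: 0% = vehicle and 100% = reference inhibitor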
MC4R ag barr: MC4R agonists recruiting beta-arrestin, primary screen, cell-based, luminescence, agonist arm of biased-ligand search; U2OS MC4R beta-arrestin complementation; percent of melanotan II response, DMSO zero; Melanocortin receptor 4 (Homo sapiens), P32245; actives 0.98% (n = 360,000); AID 540308, 2011; activation, % at 8.9 µM;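 active = activation above a per-plate cutoff, the mean activation of sample wells on that plate plus 3 SD, cut at about 8% in these data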
Active calls of the source: *.

How did CC(C)(C)C1C/C(=C/c2ccccn2)C(=O)/C(=C/c2ccccn2)C1 (centres undefined) do in these assays?
NOD2 RIPK2 PPI: 27*; TLR9-MyD88 inh: 1; MC4R antag cAMP: 19; TLR4 MyD88 comp: 0; MC4R ag barr: -1

How did COc1ccc(Cn2c(-c3ccc(OC)cc3)nc3c(c(=O)c4ccccc4n3C)c2=O)cc1 do in these assays?
TLR4 MyD88 comp: -16

What do the screens show for `Cc1cc(NC(=O)CCC(=O)N(CC(=O)NCC2CCCO2)c2ccc(C)c(C)c2)no1` (centres undefined)?
NOD2 RIPK2 PPI: 0; TLR9-MyD88 inh: 5; MC4R antag cAMP: 23; MC4R ag barr: 0

How did CCOc1ccc(C(=O)C(CCC(CN(C)C)C(=O)c2ccc(OCC)cc2)CN(C)C)cc1 (centres undefined) do in these assays?
NOD2 RIPK2 PPI: 40*; TLR9-MyD88 inh: 19; MC4R antag cAMP: 3; TLR4 MyD88 comp: 10; MC4R ag barr: 9.5*

What do the screens show for `Cc1cc(C)c(S(=O)(=O)NC2CC3CCC2C3)c(C)c1` (centres undefined)?
NOD2 RIPK2 PPI: 2; TLR9-MyD88 inh: 2; MC4R antag cAMP: 19; MC4R ag barr: 8.5*

Results for CCCCCCN(C(=O)CCl)c1ccccc1 ?
NOD2 RIPK2 PPI: -3; TLR9-MyD88 inh: 7; MC4R antag cAMP: 8; MC4R ag barr: 18*

What do the screens show for `CC(=O)Oc1ccc(C(c2ccc(OC(C)=O)cc2)c2ccccn2)cc1`?
NOD2 RIPK2 PPI: -6; TLR9-MyD88 inh: 3; MC4R antag cAMP: -31; TLR4 MyD88 comp: -6; MC4R ag barr: 75*

How did CN(C)S(=O)(=O)c1ccc(Cl)c(C(=O)NNC(=O)Cn2ccc(C(F)(F)F)n2)c1 do in these assays?
NOD2 RIPK2 PPI: 9; TLR9-MyD88 inh: 7; MC4R antag cAMP: -2; MC4R ag barr: 0

How did Cc1ccc(-c2cc(C(F)(F)F)nn2-c2ccc(S(N)(=O)=O)cc2)cc1 do in these assays?
NOD2 RIPK2 PPI: -5; TLR9-MyD88 inh: -8; MC4R antag cAMP: 5; MC4R ag barr: 8.5*

How did CC(=O)N1/C(=C/c2ccc(N(C)C)cc2)C(=O)c2ccccc21 do in these assays?
NOD2 RIPK2 PPI: 9; TLR9-MyD88 inh: 7; MC4R antag cAMP: -2; TLR4 MyD88 comp: 2; MC4R ag barr: -4

Results for CCOC(=O)C(C)Oc1c(C(=O)OC)sc2ncccc12 (centres undefined) ?
NOD2 RIPK2 PPI: -13; TLR9-MyD88 inh: -14; MC4R antag cAMP: 4; TLR4 MyD88 comp: 13; MC4R ag barr: 0

How did COc1ccc(CN2CCC(=O)N([C@H](CO)CC(C)C)CC2)cc1 do in these assays?
NOD2 RIPK2 PPI: -3; TLR9-MyD88 inh: -5; MC4R antag cAMP: 4; MC4R ag barr: -2

What do the screens show for `Cc1c(NS(=O)(=O)c2cc(C(=O)NCc3cccnc3)ccc2Cl)c(=O)n(-c2ccccc2)n1C`?
NOD2 RIPK2 PPI: -10; TLR9-MyD88 inh: 6; MC4R antag cAMP: 7; MC4R ag barr: -2

What do the screens show for `CCOCCCn1c(SCC(=O)NCc2ccco2)nc2c(sc3ccccc32)c1=O`?
NOD2 RIPK2 PPI: -1; TLR9-MyD88 inh: -8; MC4R antag cAMP: 20; TLR4 MyD88 comp: -6; MC4R ag barr: 9.4*

Results for COc1ccc(Cn2c(-c3ccc(C)cc3)nc3c(c(=O)c4ccccc4n3C)c2=O)cc1 ?
NOD2 RIPK2 PPI: -6; TLR9-MyD88 inh: 7; MC4R antag cAMP: 15; TLR4 MyD88 comp: 1; MC4R ag barr: 9.2*

How did CSC(SC)=C(C#N)C(=O)c1ccccc1 do in these assays?
NOD2 RIPK2 PPI: 1; TLR9-MyD88 inh: -10; MC4R antag cAMP: 38*; MC4R ag barr: 24*

What do the screens show for `O=c1c2cnn(-c3ccc(F)cc3)c2ncn1Cc1cccnc1`?
NOD2 RIPK2 PPI: 1; TLR9-MyD88 inh: -12; MC4R antag cAMP: 9; TLR4 MyD88 comp: 3; MC4R ag barr: 0

What do the screens show for `Nc1c(S(=O)(=O)c2cccs2)c2nc3ccccc3nc2n1/N=C/c1cccc(O)c1`?
NOD2 RIPK2 PPI: 2; TLR9-MyD88 inh: 2; MC4R antag cAMP: 17; TLR4 MyD88 comp: 2; MC4R ag barr: 8.4*
